Results as given in ChEMBL document CHEMBL3286264, “Discovery of novel and selective SIRT6 inhibitors” (J Med Chem, 2014).
pIC50: −log10 of the molar value. One block for each compound: values may come before it. Activity calls are given as the source filed them. The rule behind the calls is not given here.

Assays:
[1] = target: T1, NAD-dependent protein deacylase sirtuin-6 (Homo sapiens, UniProt Q8N6T7); test: Inhibition of SIRT6 (unknown origin) at 200 uM by fluorescence-based assay
[2] = target: T1, NAD-dependent protein deacylase sirtuin-6; test: Inhibition of SIRT6 in human BxPC3 cells assessed as increase in H3K9 acetylation at 100 uM after >18 hrs by immunoblot analysis; assay type: cell-based; conditions: BXPC-3
Procedure, shortened: (§1)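 BxPC-3 cells plated 4 × 10^5 per well, adhered 24 h, then given 100 μM compound or matching DMSO (final DMSO 2–6‰) for varying times. Lysates (30 μg) resolved on 15% SDS-PAGE and immunoblotted for acetyl-H3K9 and total H3 with ECL. Acetyl-H3K9 normalized to total H3 and expressed as % versus vehicle-treated cells.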

BXPC-3 [3] = test: Increase in GLUT1 expression in human BxPC3 cells at 12.5 to 200 uM after 24 hrs by Western blotting analysis; assay type: functional, cell-based
Procedure, shortened: (§2)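 BxPC-3 cells plated 4 × 10^5 per well and allowed to adhere 24 h. Treated either 24 h at the stated concentrations or for a time course at 200 μM. Lysed in Tris-HCl pH 7.5/NaCl/NP40 buffer. 30 μg protein run on 15% SDS-PAGE and transferred to PVDF. GLUT-1 and γ-tubulin detected by immunoblotting with ECL.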

Homo sapiens [4] = species: Homo sapiens; test: Selectivity ratio of IC50 for SIRT1 (unknown origin) to IC50 for SIRT6 (unknown origin)
Procedure, shortened: (§3)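 Deacetylase activity measured with commercial fluorescence-based SIRT1, SIRT2 or SIRT6 kits per manufacturer's instructions. Compounds from 50 mM DMSO stocks, tested from 8 μM to 5 mM. IC50 derived by logarithmic nonlinear regression. Three independent determinations per compound.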

BXPC-3 [5] = test: Increase in GLUT1 expression in human BxPC3 cell surface at 100 uM after 24 hrs by flow cytometry; assay type: functional, cell-based
Procedure, shortened: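 BxPC-3 cells plated 4 × 10^5 per well, allowed to adhere 24 h, then exposed 24 h to 100 μM compound or DMSO vehicle. Cells trypsinized, fixed 10 min in 100% methanol at −20 °C, stained with anti-GLUT-1 antibody then anti-mouse IgG2a (each 30 min, 4 °C). Analysed by flow cytometry, 10.000 events/sample.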

[6] = target: T1, NAD-dependent protein deacylase sirtuin-6; test: Inhibition of SIRT6 (unknown origin); procedure, shortened: as §3
L6 = test: Increase in [14C]-2-deoxy-D-glucose uptake in rat L6 cells at 200 uM after 18 hrs by scintillation counting analysis relative to control; assay type: functional
Procedure, shortened: (§4)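 Human BxPC-3 or rat L6 cells (6 × 10^5/well) treated in triplicate for 18 h with 200 μM (final) compound in complete medium. Uptake measured with 0.5 mM 2-deoxy-D-glucose/[14C]-2-deoxy-D-glucose (0.5 μCi/well) in KRH buffer for 5 min at 37 °C. Cells lysed in 0.1% SDS for scintillation counting. Uptake in presence of cytochalasin B plus phloretin subtracted. Expressed relative to untreated.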

[7] = target: T2, NAD-dependent protein deacetylase sirtuin-1 (Homo sapiens, UniProt Q96EB6); test: Inhibition of SIRT1 (unknown origin); procedure, shortened: as §3
T2 sequence (Q96EB6 whole entry): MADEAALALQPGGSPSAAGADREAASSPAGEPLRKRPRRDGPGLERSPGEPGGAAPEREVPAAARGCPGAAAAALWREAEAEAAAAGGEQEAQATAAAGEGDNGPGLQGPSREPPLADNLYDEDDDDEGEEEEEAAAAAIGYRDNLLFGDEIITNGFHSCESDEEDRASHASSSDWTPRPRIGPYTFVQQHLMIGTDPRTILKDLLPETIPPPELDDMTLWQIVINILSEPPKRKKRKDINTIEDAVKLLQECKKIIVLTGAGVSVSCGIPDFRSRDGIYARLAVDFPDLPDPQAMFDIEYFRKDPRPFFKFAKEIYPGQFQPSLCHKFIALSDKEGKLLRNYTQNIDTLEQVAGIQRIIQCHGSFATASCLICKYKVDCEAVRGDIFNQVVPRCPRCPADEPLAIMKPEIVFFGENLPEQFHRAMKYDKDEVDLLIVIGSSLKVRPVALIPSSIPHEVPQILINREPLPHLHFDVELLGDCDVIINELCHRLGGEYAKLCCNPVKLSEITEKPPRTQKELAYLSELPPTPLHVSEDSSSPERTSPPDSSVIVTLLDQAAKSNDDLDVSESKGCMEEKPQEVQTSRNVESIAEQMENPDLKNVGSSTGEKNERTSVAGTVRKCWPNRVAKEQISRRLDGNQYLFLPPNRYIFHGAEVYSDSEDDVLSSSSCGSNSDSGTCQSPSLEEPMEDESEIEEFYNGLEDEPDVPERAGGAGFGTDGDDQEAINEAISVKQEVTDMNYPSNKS

[8] = target: T1, NAD-dependent protein deacylase sirtuin-6; test: Inhibition of SIRT6 in human BxPC3 cells assessed as increase in H3K9 acetylation at 100 uM after 18 hrs by immunoblot analysis; assay type: cell-based; conditions: BXPC-3; procedure, shortened: as §1
[9] = target: T3, NAD-dependent protein deacetylase sirtuin-2 (Homo sapiens, UniProt Q8IXJ6); test: Inhibition of SIRT2 (unknown origin); procedure, shortened: as §3
T3 sequence (Q8IXJ6 whole entry): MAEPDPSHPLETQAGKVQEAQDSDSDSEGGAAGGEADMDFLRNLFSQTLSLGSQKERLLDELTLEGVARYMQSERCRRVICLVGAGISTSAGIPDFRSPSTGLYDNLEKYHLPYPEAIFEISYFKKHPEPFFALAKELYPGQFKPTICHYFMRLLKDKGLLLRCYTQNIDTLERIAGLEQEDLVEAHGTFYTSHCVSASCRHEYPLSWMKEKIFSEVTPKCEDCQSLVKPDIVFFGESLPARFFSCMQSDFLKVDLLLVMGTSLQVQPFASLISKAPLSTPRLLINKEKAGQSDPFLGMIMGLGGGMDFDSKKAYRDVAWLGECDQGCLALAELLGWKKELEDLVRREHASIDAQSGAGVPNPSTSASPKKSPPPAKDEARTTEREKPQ

Homo sapiens [10] = species: Homo sapiens; test: Selectivity ratio of IC50 for SIRT2 (unknown origin) to IC50 for SIRT6 (unknown origin); procedure, shortened: as §3
BXPC-3 [11] = test: Increase in [14C]-2-deoxy-D-glucose uptake in human BxPC3 cells at 200 uM after 18 hrs by scintillation counting analysis relative to control; assay type: functional; procedure, shortened: as §4
BXPC-3 [12] = test: Inhibition of PMA-induced TNF-alpha secretion in human BxPC3 cells at 100 uM incubated for overnight prior to stimulation of PMA for 24 hrs by ELISA; assay type: functional; conditions: BXPC-3, 24 h
Procedure, shortened: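 BxPC-3 cells (3 × 10^5/well) allowed to adhere 24 h, then incubated overnight with 100 μM compound or vehicle. Stimulated 24 h with 25 ng/mL PMA. TNF-α in supernatants measured by DuoSet ELISA. Expressed as % inhibition.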

BXPC-3 [13] = test: Increase in GLUT1 expression in human BxPC3 cells at 200 uM after 6 hrs by Western blotting analysis; assay type: functional, cell-based; procedure, shortened: as §2

T1 sequence (Q8N6T7 whole entry): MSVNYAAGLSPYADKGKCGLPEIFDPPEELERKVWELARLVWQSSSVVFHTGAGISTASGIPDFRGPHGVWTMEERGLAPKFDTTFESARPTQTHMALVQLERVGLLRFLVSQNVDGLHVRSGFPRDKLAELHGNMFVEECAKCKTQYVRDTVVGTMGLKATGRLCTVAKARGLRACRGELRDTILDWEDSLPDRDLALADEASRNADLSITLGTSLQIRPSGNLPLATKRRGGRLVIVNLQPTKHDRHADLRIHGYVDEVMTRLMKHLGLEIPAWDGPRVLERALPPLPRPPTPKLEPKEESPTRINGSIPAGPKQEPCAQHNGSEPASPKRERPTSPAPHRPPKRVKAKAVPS

SMILES: Cc1nc(=O)c2c([nH]1)CC1CCC(C2)N1Cc1ccc2c(c1)CC(C)O2 (stereo unspecified)
inhibition [1]: inactive

SMILES: O=c1[nH]c(=O)c2cc(S(=O)(=O)Nc3ccc(Oc4cccnc4)cc3)ccc2[nH]1
inhibition [2]: inactive
Activity (BXPC-3 [3]): Active
Ratio IC50 (Homo sapiens [4]): 2.96
Activity (BXPC-3 [5]): Active
pIC50 [6]: 3.97
inhibition [1]: 100%
fold change (FC) (L6): 1.98
pIC50 [7]: 3.50
inhibition [8]: Active
pIC50 [9]: 3.94
Ratio IC50 (Homo sapiens [10]): 1.07
fold change (FC) (BXPC-3 [11]): 1.3
inhibition at 100 µM (BXPC-3 [12]): 73%

SMILES: O=C1NC(=O)C2(CCCCCC2)N1
inhibition [1]: inactive

SMILES: CCOc1ccc(NC2SC(=O)NC2=O)cc1 (stereo unspecified)
inhibition [1]: inactive

SMILES: O=C(CSc1nc[nH]n1)CSc1nc[nH]n1
inhibition [1]: inactive

SMILES: NC(=O)c1ccc[n+](CCCCCC[n+]2cccc(C(N)=O)c2)c1
inhibition [1]: inactive

SMILES: O=C(Nc1ccc(NS(=O)(=O)c2ccc(Oc3ccc([N+](=O)[O-])cc3)cc2)cc1)c1ccccc1
inhibition [1]: inactive

SMILES: O=C(Nc1ccc(O)c(C(=O)O)c1)c1cccc(NC(=O)c2ccco2)c1
Activity (BXPC-3 [3]): Active
Ratio IC50 (Homo sapiens [4]): 17.7
Activity (BXPC-3 [5]): Active
pIC50 [6]: 4.05
fold change (FC) (L6): 1.2
pIC50 [7]: 2.80
pIC50 [9]: 3.12
Ratio IC50 (Homo sapiens [10]): 8.44
fold change (FC) (BXPC-3 [11]): 1.11
inhibition at 100 µM (BXPC-3 [12]): 50%

SMILES: O=C(NCc1nc(-c2cccnc2)n[nH]1)c1cnccn1
Ratio IC50 (Homo sapiens [4]): 1.1
pIC50 [6]: 2.87
inhibition [1]: 12%
pIC50 [7]: 2.83
pIC50 [9]: 2.64
Ratio IC50 (Homo sapiens [10]): 1.71

Now from value to compound, other results behind:

inhibition [2]: inactive
Ratio IC50 (Homo sapiens [4]): 19.1
pIC50 [6]: 3.74
inhibition [1]: 66%
pIC50 [7]: 2.46
inhibition [8]: Active
pIC50 [9]: 2.76
Ratio IC50 (Homo sapiens [10]): 9.63
SMILES: N=C(Nc1ccccc1)SC1CC(=O)N(c2ccc(C(=O)O)cc2)C1=O (racemic)
Activity (BXPC-3 [13]): Active
fold change (FC) (L6): 1.55
fold change (FC) (BXPC-3 [11]): 3.09
inhibition at 100 µM (BXPC-3 [12]): 53%

inhibition [1]: inactive
SMILES: COc1ccc(OCC(O)Cn2c(NCCc3ccccc3)nc3c2c(=O)[nH]c(=O)n3C)cc1 (stereo unspecified)

inhibition [1]: inactive
SMILES: O=c1cc(-c2ccccc2)[nH]c(=O)[nH]1

inhibition [1]: inactive
SMILES: O=C(CSCc1ccc(Cl)c(Cl)c1)Nc1cnc(O)nc1O

inhibition [1]: inactive
SMILES: CC1(CCC(=O)O)NC(=O)NC1=O (stereo unspecified)
